Results as given in ChEMBL document CHEMBL4130499, “Serendipitous discovery of potent human head and neck squamous cell carcinoma anti-cancer molecules: A fortunate failure of a rational molecular design” (Eur J Med Chem, 2017).
Active and inactive are the calls of the source. The calls are words filed in the database; no cut-off is given here.

Legend:
WSU-HN13 [1] = experiment: Induction of PTEN protein expression in human HN13 cells incubated for 24 hrs by Western blot; format: functional, cell-based
In short: (§1)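 HN13 cells treated 24 h with 1.0 or 10.0 nM compound versus vehicle controls. Lysed in Tris pH 7.5/SDS/β-mercaptoethanol with protease inhibitors at 4 °C, protein quantified by BCA. 30 μg loaded for SDS-PAGE, transferred to PVDF, blocked 1 h in 5% milk, probed for PTEN (and pS6) with GAPDH loading control. HRP chemiluminescent detection.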

[2] = Cytotoxicity in human HN6 cells assessed as reduction in cell viability incubated for 24 hrs by MTT assay; format: functional, cell-based; details: HN-6, 24 h
In short: (§2)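 HNSCC lines (HN6, HN12, HN13) grown in DMEM with 10% fetal calf serum at 37 °C, 5% CO2, to 70–80% confluence. Seeded, after 24 h exposed to rising compound concentrations for a further 24 h. MTT (5 mg/mL in PBS) added, formazan dissolved in DMSO, absorbance read at 590 nm. IC50 in nM, mean of three independent triplicate experiments ± standard error.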

WSU-HN13 [3] = experiment: Cytotoxicity in human HN13 cells assessed as reduction in cell viability incubated for 24 hrs by MTT assay; format: functional, cell-based; details: WSU-HN13, 24 h; in short: as §2
[4] = Selectivity index, ratio of IC50 for cytotoxicity in human […] cells; format: toxicity, cell-based; details: HN13 cells and 184B5 cells, read-out: Ratio IC50
[5] = Cytotoxicity in human HN12 cells assessed as reduction in cell viability incubated for 24 hrs by MTT assay; format: functional, cell-based; details: HN12, 24 h; in short: as §2
[6] = target: T1, Histone deacetylase (Homo sapiens) (UniProt Q13547+O15379+Q9UBN7+Q92769+Q9UQL6+Q8WUI4+Q9BY41+Q96DB2+P56524+Q9UKV0+Q969S8); experiment: Inhibition of HDAC in human HN13 cells assessed as reduction in histone H3 acetylation incubated for 24 hrs by immunofluorescence assay; format: cell-based
In short: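 HN13 on glass coverslips, overnight at 37 °C, then treated 24 h at 1 and 10 nM, TSA as positive control. Fixed in 4% paraformaldehyde, permeabilized with 0.5% Triton X-100, blocked in 3% BSA/PBS. Anti-AcH3 (lys9) primary 2 h, TRITC anti-rabbit 1 h, nuclear counterstain.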

[7] = target: T1, Histone deacetylase (Homo sapiens); experiment: Inhibition of HDAC in human HeLa nuclear extracts at 500 uM incubated for 60 mins using fluorometric substrate by fluorometric assay; format: protein assay
In short: (§3)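 HeLa nuclear extract incubated with compound, assay buffer and acetyl-lysine fluorogenic HDAC substrate for 60 min at 37 °C. Lysine developer then added for a further 30 min at 37 °C. Fluorescence read at ex 370/em 450 nm. Water served as positive control and 20 µM TSA as inhibitor control.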

[8] = target: T1, Histone deacetylase (Homo sapiens); experiment: Ratio of inhibition of HDAC in human HN13 cells assessed as increase in histone H3 acetylation to IC50 for inhibition of HDAC in human HeLa nuclear extracts
[9] = target: T1, Histone deacetylase (Homo sapiens); experiment: Inhibition of HDAC in human HN13 cells assessed as increase in histone H3 acetylation at 1 nM incubated for 24 hrs by Western blot
184B5 = experiment: Cytotoxicity in human 184B5 cells assessed as reduction in cell viability incubated for 24 hrs by MTT assay; format: cell-based; details: 184B5, 24 h
In short: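 184B5 immortalized non-cancer breast epithelial cells; cytotoxicity over 24 h drug exposure, evaluated alongside the HNSCC lines; IC50 in nM taken as mean of three independent triplicate experiments ± standard error.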

WSU-HN13 [10] = experiment: Induction of PTEN protein expression in human HN13 cells assessed as reduction in PI3K/Akt/mTOR signalling by measuring reduction in pS6 protein expression incubated for 24 hrs by Western blot; format: functional, cell-based; in short: as §1
Histone deacetylase = experiment: Inhibition of HDAC in human HeLa nuclear extracts incubated for 60 mins using fluorometric substrate by fluorometric assay; format: protein assay; in short: as §3

| inhibition [6] | inhibition [7] [%] | Ratio [8] | inhibition [9] | IC50 (Histone deacetylase) [nM] | SMILES | Activity (WSU-HN13 [1]) | IC50 [2] [nM] | IC50 (WSU-HN13 [3]) [nM] | selectivity ratio [4] | IC50 [5] [nM] | IC50 (184B5) [nM] | Activity (WSU-HN13 [10]) |
| --- | --- | --- | --- | --- | --- | --- | --- | --- | --- | --- | --- | --- |
| Dose-dependent effect | 20 | 10 | Active | – | NC(=O)c1ccc(NS(=O)(=O)c2ccc(-c3ccccc3)cc2)cc1O | Dose-dependent effect | 4.73 | 9.66 | > 200 | 4.99 | 1960 | Dose-dependent effect |
| Dose-dependent effect | – | 10 | Active | 292000 | O=CN/N=C/c1ccc(NS(=O)(=O)c2ccc(-c3ccccc3)cc2)cc1O | Dose-dependent effect | 4.94 | 9.85 | > 186 | 5.03 | 1840 | Dose-dependent effect |
